Data on three compounds can be found in publication PMC12334575 (Nature Communications, 2025).

What all share (type): cell-based, Candida auris
One data set has as its system C. auris CBS10913. Briefly: Intracellular drug accumulation assay. Conditions: C. auris CBS10913, 20 µM, 10 min, 30 °C, PBS, silicone oil centrifugation, LC-MS. In a few lines: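 Yeast subcultured in SDB at 30 °C with shaking to mid-log (OD530 ≈ 0.6), washed twice in PBS and resuspended in PBS. Equilibrated 5 min at 30 °C, then test compound added to 20 µM final for 10 min. Cells spun at 13,000×g through pre-cooled silicone oil; intracellular compound quantified by LC-MS. Biological triplicates.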

The test system of a further data set is C. auris CBS12775. The experiment in a line: Checkerboard assay coniotin A with caspofungin. Particulars: refractory C. auris, checkerboard (Fig. 4a).
For another data set, the system named is C. auris CBS 10913. The experiment in a line: High-throughput screening of crude extracts and PFL fractions. Particulars: identified in active fractions of WAC11175, result in words. In a few lines: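 Primary screen: C. auris CBS 10913 colonies grown on YPD agar at 30 °C for 48 h, then suspended in RPMI 1640. 1 µL crude extract or fraction added to 49 µL culture in 384-well format, in duplicate. […] OD530 read after 48 h; hits defined as ≥75% growth inhibition versus untreated. For follow-up, producer strains were regrown on Bennett's agar at 30 °C for 7 days, extracts fractionated on C18, and DMSO-dissolved fractions retested in broth microdilution.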

Turning to `CC[C@H](C)C[C@H](C)CCCCCCCCC(=O)N[C@H]1C[C@@H](O)[C@@H](NCCN)NC(=O)[C@@H]2[C@@H](O)CCN2C(=O)[C@H]([C@H](O)CCN)NC(=O)[C@H]([C@H](O)[C@@H](O)c2ccc(O)cc2)NC(=O)[C@@H]2C[C@@H](O)CN2C(=O)[C@H]([C@@H](C)O)NC1=O` [Caspofungin], in the data set with C. auris CBS10913, the Intracellular accumulation entry is “measurable accumulation”. For the same compound, in the data set with C. auris CBS12775, the “MIC of caspofungin in the presence of coniotin A” value was found to be 2 µg/mL. As for enniatin A1, the “Activity against C. auris” value with C. auris CBS 10913 was “significant activity”. On the same count and under the same terms, under enniatin B1 stands “significant activity”.
